Reference: ChEMBL document CHEMBL1149782, “Synthesis and antifungal activity of some new 3-hydroxy-2-(1-phenyl-3-aryl-4-pyrazolyl) chromones” (2008)

What was measured:
Assay type in all cases: functional
Fusarium oxysporum [1] = assay: Antifungal activity against Fusarium oxysporum at 1000 ppm after 96 hrs
Method in brief: (§1)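 Poisoned-food assay on potato dextrose agar (200 g potato per litre, boiled and filtered) with compound mixed into sterilized medium at final 100, 500 or 1000 ppm. Plates were centre-inoculated with mycelial discs from 7-day PDA cultures and incubated at 28 ± 1 °C. Colony diameter was measured at two right angles after 96 h. Inhibition = (C − T) × 100/C against compound-free control, mean of three replicates ± SD, two-way ANOVA.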

Fusarium oxysporum [2] = assay: Antifungal activity against Fusarium oxysporum at 100 ppm after 96 hrs; method in brief: as §1
Helminthosporium [3] = assay: Antifungal activity against Helminthosporium species at 100 ppm after 96 hrs; method in brief: as §1
Helminthosporium [4] = assay: Antifungal activity against Helminthosporium species at 1000 ppm after 96 hrs; method in brief: as §1
Fusarium oxysporum [5] = assay: Antifungal activity against Fusarium oxysporum at 500 ppm after 96 hrs; method in brief: as §1
Alternaria alternata [6] = assay: Antifungal activity against Alternaria alternata at 1000 ppm after 96 hrs; method in brief: as §1
Alternaria alternata [7] = assay: Antifungal activity against Alternaria alternata at 100 ppm after 96 hrs; method in brief: as §1
Helminthosporium [8] = assay: Antifungal activity against Helminthosporium species at 500 ppm after 96 hrs; method in brief: as §1
Alternaria alternata [9] = assay: Antifungal activity against Alternaria alternata at 500 ppm after 96 hrs; method in brief: as §1

SMILES | inhibition at 1000 ppm (Fusarium oxysporum [1]) [%] | inhibition at 100 ppm (Fusarium oxysporum [2]) [%] | inhibition at 100 ppm (Helminthosporium [3]) [%] | inhibition at 1000 ppm (Helminthosporium [4]) [%] | inhibition at 500 ppm (Fusarium oxysporum [5]) [%] | inhibition at 1000 ppm (Alternaria alternata [6]) [%] | inhibition at 100 ppm (Alternaria alternata [7]) [%] | inhibition at 500 ppm (Helminthosporium [8]) [%] | inhibition at 500 ppm (Alternaria alternata [9]) [%]
O=c1c(O)c(-c2cn(-c3ccccc3)nc2-c2ccc([N+](=O)[O-])cc2)oc2ccccc12 | 14.2 | 8.57 | 1.31 | 14.4 | 11.4 | 16.1 | 0 | 1.31 | 16.1
COc1ccc(-c2nn(-c3ccccc3)cc2-c2oc3ccccc3c(=O)c2O)cc1 | 64.2 | 55.5 | 59.7 | 77.6 | 55.3 | 77.3 | 73.5 | 59.7 | 75.4
O=c1c(O)c(-c2cn(-c3ccccc3)nc2-c2ccc(Br)cc2)oc2ccccc12 | 41.4 | 34.2 | 39 | 39.2 | 35.7 | 34.5 | 25.4 | 39.2 | 29
O=c1c(O)c(-c2cn(-c3ccccc3)nc2-c2ccc(Cl)cc2)oc2ccccc12 | 0 | 0 | 0 | 21.4 | 0 | 38.2 | 0 | 1.19 | 38.2
O=c1c(O)c(-c2cn(-c3ccccc3)nc2-c2ccccc2)oc2ccccc12 | 51.7 | 33.9 | 31 | 71.2 | 39.2 | 52.8 | 15 | 50.5 | 41.5
O=c1c(O)c(-c2cn(-c3ccccc3)nc2-c2ccc(F)cc2)oc2ccccc12 | 16 | 8.9 | 12.3 | 58.6 | 8.9 | 50.9 | 30.1 | 28.7 | 43.3
Cc1ccc(-c2nn(-c3ccccc3)cc2-c2oc3ccccc3c(=O)c2O)cc1 | 55.7 | 50 | 73.8 | 76.1 | 51.4 | 61.8 | 60 | 73.8 | 61.8
C[C@@H]1C[C@@H]([C@H](O)CC2CC(=O)NC(=O)C2)C(=O)[C@@H](C)C1 [CYCLOHEXIMIDE] | 50.2 | 39.2 | 38.5 | 50 | 43.4 | 50.6 | 40.2 | 41.5 | 45.5
